2 compounds from ChEMBL document CHEMBL4261601, “Discovery and lead identification of quinazoline-based BRD4 inhibitors” (Bioorg Med Chem Lett, 2018) can be followed below.

Data set [1] addresses T1, Bromodomain testis-specific protein (Homo sapiens, UniProt Q58F21). In words: Displacement of biotinylated acetylated peptide from recombinant human partial length BRDT isoform b bromodomain 2 (K250 to E382 residues) expressed in Escherichia coli BL21 measured after 1 hr by Bromoscan method.
The target in data set [2] is T2, Bromodomain-containing protein 2 (Homo sapiens, UniProt P25440). In words: Displacement of biotinylated acetylated peptide from recombinant human partial length BRD2 isoform 1 bromodomain 2 (E348 to D455 residues) expressed in Escherichia coli BL21 measured after 1 hr by Bromoscan method.
Data set [3] deals with T3, Bromodomain-containing protein 4 (Homo sapiens, UniProt O60885). As to the kind of experiment: Displacement of biotinylated acetylated peptide from recombinant human partial length BRD4 long isoform bromodomain 2 (K333 to E460 residues) expressed in Escherichia coli BL21 measured after 1 hr by Bromoscan method.
In a further data set the test system is MV4-11. In words: Cytotoxicity against human MV411 cells after 72 hrs by CellTiter-Glo assay. Type of data set: functional, cell-based. The following applies: MV4-11, 72 h. In general terms: Cellular ATP, detected with luciferase, serves as a proxy for viable cell number.
Data set [4] deals with T2, Bromodomain-containing protein 2. As to the kind of experiment: Displacement of biotinylated acetylated peptide from recombinant human partial length BRD2 isoform 1 bromodomain 1 (K71 to N194 residues) expressed in Escherichia coli BL21 measured after 1 hr by Bromoscan method.
The target of data set [5] is T1, Bromodomain testis-specific protein. In words: Displacement of biotinylated acetylated peptide from recombinant human partial length BRDT isoform b bromodomain 1/2 (N21 to E382 residues) expressed in Escherichia coli BL21 measured after 1 hr by Bromoscan method.
Data set [6] deals with T4, Bromodomain-containing protein 3 (Homo sapiens, UniProt Q15059). As to the kind of experiment: Displacement of biotinylated acetylated peptide from recombinant human partial length BRD3 bromodomain 1/2 (P24 to P416 residues) expressed in Escherichia coli BL21 measured after 1 hr by Bromoscan method.
Data set [7] deals with T4, Bromodomain-containing protein 3. As to the kind of experiment: Displacement of biotinylated acetylated peptide from recombinant human partial length BRD3 bromodomain 1 (P24 to E144 residues) expressed in Escherichia coli BL21 measured after 1 hr by Bromoscan method.
The target in data set [8] is T3, Bromodomain-containing protein 4. In words: Displacement of biotinylated acetylated peptide from recombinant human partial length BRD4 long isoform bromodomain 1/2 (N44 to E460 residues) expressed in Escherichia coli BL21 measured after 1 hr by Bromoscan method.
For data set [9], the target named is T2, Bromodomain-containing protein 2. As to the kind of experiment: Displacement of biotinylated acetylated peptide from recombinant human partial length BRD2 isoform 1 bromodomain 1/2 (K71 to D455 residues) expressed in Escherichia coli BL21 measured after 1 hr by Bromoscan method.
Data set [10] concerns the target T3, Bromodomain-containing protein 4. In words: Displacement of biotinylated acetylated peptide from recombinant human partial length BRD4 long isoform bromodomain 1 (N44 to E168 residues) expressed in Escherichia coli BL21 measured after 1 hr by Bromoscan method.
The target in data set [11] is T4, Bromodomain-containing protein 3. In words: Displacement of biotinylated acetylated peptide from recombinant human partial length BRD3 bromodomain 2 (G306 to P416 residues) expressed in Escherichia coli BL21 measured after 1 hr by Bromoscan method.
In data set [12] the target is T1, Bromodomain testis-specific protein. In words: Displacement of biotinylated acetylated peptide from recombinant human partial length BRDT isoform b bromodomain 1 (N21 to E137 residues) expressed in Escherichia coli BL21 measured after 1 hr by Bromoscan method.
Data set [13] concerns Mus musculus. As to the kind of experiment: (§1) AUC (0 to infinity) in CD-1 mouse at 10 mg/kg, po. It is filed as ADME, organism-based. Set-up: dose 10 mg/kg, time infinity, route oral. The settings on record: mouse, in vivo, BLD = below limit of detection. The method in brief:
(§2)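 CD-1 mice (n = 3) received a single oral dose of 10 mg/kg. Plasma drug levels were followed over time to derive AUC0–∞, t1/2 and oral bioavailability (F%), the last relative to the iv arm.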

The test system of data set [14] is Mus musculus. As to the kind of experiment: Oral bioavailability in CD-1 mouse at 10 mg/kg. Type of data set: ADME, organism-based. The following applies: in vivo. The method in brief: as §2
Data set [15] can be described thus: AUC (0 to infinity) in CD-1 mouse at 2 mg/kg, iv. Set-up: dose 2 mg/kg, time infinity, route intravenous. It is filed as ADME, organism-based. The following applies: in vivo.
The test system of data set [16] is Mus musculus. In words: Cmax in CD-1 mouse at 2 mg/kg, iv measured after 5 mins. Also on record: dose 2 mg/kg, route intravenous. Type of data set: ADME, organism-based. The settings on record: in vivo.
Data set [17] is described as follows: Half life in CD-1 mouse at 10 mg/kg, po. It is filed as ADME, organism-based. The following applies: in vivo. The essentials:
as §2

Data set [18] is described as follows: Plasma clearance in CD-1 mouse at 2 mg/kg, iv. Type of data set: ADME, organism-based.
Data set [19] in a line: as §1. Type of data set: ADME, organism-based. Also on record: dose 10 mg/kg, time infinity, route oral. The following applies: CD-1, mouse, in vivo. The essentials: as §2
A short description of data set [20]: Half life in CD-1 mouse at 2 mg/kg, iv. Type of data set: ADME, organism-based. The settings on record: in vivo.
Data set [21] in a line: Volume of distribution at steady state in CD-1 mouse at 2 mg/kg, iv measured. Type of data set: ADME, organism-based. The settings on record: in vivo, read-out: Vdss.

T2 sequence (P25440 whole entry, the tested form may be a part, canonical isoform): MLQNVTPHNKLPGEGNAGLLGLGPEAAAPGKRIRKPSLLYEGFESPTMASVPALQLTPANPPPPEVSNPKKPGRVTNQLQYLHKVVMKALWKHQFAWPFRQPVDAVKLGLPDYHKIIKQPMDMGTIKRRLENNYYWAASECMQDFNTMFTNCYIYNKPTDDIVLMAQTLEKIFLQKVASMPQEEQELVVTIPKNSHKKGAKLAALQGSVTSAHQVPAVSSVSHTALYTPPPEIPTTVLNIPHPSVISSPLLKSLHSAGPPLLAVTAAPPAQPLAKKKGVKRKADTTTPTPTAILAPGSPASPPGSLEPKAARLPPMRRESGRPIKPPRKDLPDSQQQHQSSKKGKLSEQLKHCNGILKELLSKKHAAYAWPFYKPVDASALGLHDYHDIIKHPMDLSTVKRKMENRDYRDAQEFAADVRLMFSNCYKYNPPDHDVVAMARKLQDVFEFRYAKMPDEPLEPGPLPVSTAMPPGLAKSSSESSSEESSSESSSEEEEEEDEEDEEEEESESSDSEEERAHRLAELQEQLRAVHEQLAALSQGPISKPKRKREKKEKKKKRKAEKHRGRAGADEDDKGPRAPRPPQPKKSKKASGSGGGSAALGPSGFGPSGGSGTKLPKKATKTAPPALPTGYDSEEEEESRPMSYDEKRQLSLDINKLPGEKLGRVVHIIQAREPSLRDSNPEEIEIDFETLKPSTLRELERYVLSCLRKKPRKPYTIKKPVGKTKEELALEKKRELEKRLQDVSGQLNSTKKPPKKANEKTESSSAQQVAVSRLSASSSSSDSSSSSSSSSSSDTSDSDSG
T4 sequence (Q15059 whole entry, the tested form may be a part): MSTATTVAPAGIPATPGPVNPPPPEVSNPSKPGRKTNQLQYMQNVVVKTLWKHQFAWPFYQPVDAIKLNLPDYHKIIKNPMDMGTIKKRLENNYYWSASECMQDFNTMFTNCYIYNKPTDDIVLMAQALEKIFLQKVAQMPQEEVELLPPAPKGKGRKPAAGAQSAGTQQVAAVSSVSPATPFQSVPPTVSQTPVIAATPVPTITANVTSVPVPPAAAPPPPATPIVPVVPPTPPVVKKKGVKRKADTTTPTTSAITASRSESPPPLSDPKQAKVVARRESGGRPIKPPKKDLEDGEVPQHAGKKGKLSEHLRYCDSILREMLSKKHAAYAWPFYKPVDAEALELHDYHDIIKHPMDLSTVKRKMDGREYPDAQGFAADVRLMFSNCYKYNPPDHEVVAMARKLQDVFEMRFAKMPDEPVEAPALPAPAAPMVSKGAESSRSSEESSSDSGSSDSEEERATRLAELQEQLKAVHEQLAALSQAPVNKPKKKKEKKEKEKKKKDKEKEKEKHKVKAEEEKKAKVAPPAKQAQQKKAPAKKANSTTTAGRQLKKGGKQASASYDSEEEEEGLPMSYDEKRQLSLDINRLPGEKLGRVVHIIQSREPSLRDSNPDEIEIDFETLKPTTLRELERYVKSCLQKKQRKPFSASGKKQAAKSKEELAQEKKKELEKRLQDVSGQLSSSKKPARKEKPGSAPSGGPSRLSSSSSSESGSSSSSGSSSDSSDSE

Turning to `CN(C)CCN1CCN(c2nc(NCc3cccc(Cl)c3)c3cc(-c4ccc(=O)n(C)c4)ccc3n2)CC1`, the Kd in [1] was 0.16 µM; in data set [2], 0.024 µM; in data set [3] it was 0.05 µM; in [4], 0.033 µM; in [5] it was 0.067 µM; in data set [6] it was 0.02 µM. Besides, the Kd in data set [7] was determined as 0.021 µM; in data set [8] it was 0.044 µM; in data set [9] it was 0.027 µM; in [10], 0.018 µM; in [11] it was 0.021 µM; in [12] it was 0.02 µM. Further, 0.54 µM corresponded to half-maximal inhibition with MV4-11 (IC50). Besides, in the data set with Mus musculus [13], the AUC result is reported as “Bld”.

As for `Cc1noc(C)c1-c1ccc2nc(-c3cnn(CCO)c3)nc(N3CCOCC3c3ccccc3)c2c1` (stereo not drawn), the F with Mus musculus [14] worked out at 51%. In addition, the figures for the AUC(0-inf) in data set [15] and in data set [19] were 1.76 µg·h/mL and 4.49 µg·h/mL, respectively. The compound also showed a Cmax with Mus musculus [16] of 1.69 µg/mL. In addition, the half-life is 2.1 h in data set [17] and 3.1 h in [20]. Moreover, the dissociation constant (Kd) in data set [8] amounted to 0.066 µM. Further, the clearance in data set [18] stood at 1.19 L/h/kg. In addition, the Vd in data set [21] worked out at 1.7 L/kg.

As a reminder, the Kd is the free concentration of one partner at which half of the binding sites on the other are occupied at equilibrium, for simple one-to-one binding. In general, IC50 refers to the concentration that gives 50% inhibition. Higher therefore signals weaker potency. The AUC(0-inf) is the area under the concentration-time curve extrapolated to infinity. The low end stands for less exposure, the high end for more exposure. Usually Cmax stands for the highest concentration seen after dosing. One may read the half-life as the time needed for the level to fall by half in the phase considered. A higher half-life goes with slow decline. The term clearance denotes the rate of elimination divided by the concentration. A lower clearance goes with a low capacity for elimination.
